# CCR6 antag: CCR6 receptor antagonists, primary screen, cell-based, CHO-K1, luminescence, beta-arrestin, uHTS; inhibition, % at 20 µM; AID 493098, 2011; CHO-K1 CCR6 PathHunter beta-arrestin, CCL20-stimulated; 0.49% of 340,000 active; C-C chemokine receptor type 6 (Homo sapiens), P51684;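 active = compounds whose inhibition of the agonist-driven luminescence signal at 20 µM reaches about 50%, limit read from the data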;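 note: cells stimulated with CCL20 at 14 nM final; plate controls were DMSO with CCL20 for no effect and DMSO without agonist for full effect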
# HTR2A ag: mouse Htr2a agonists via beta-arrestin recruitment, primary screen, cell-based, luminescence. 5-hydroxytryptamine receptor 2A (Mus musculus), P35363. CHO-K1 mHTR2A beta-arrestin complementation; percent of 30 µM serotonin response. activation, % at 7.6 µM. 0.66% of 360,000 active. AID 624169, 2012;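 active = activation above a run cutoff, the mean activation of all tested compounds plus 3 SD, cut at about 14% in these data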;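 note: 0% = plate median of compound wells and 100% = 30 µM serotonin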
# Target sequence (P35363 whole entry, looked up): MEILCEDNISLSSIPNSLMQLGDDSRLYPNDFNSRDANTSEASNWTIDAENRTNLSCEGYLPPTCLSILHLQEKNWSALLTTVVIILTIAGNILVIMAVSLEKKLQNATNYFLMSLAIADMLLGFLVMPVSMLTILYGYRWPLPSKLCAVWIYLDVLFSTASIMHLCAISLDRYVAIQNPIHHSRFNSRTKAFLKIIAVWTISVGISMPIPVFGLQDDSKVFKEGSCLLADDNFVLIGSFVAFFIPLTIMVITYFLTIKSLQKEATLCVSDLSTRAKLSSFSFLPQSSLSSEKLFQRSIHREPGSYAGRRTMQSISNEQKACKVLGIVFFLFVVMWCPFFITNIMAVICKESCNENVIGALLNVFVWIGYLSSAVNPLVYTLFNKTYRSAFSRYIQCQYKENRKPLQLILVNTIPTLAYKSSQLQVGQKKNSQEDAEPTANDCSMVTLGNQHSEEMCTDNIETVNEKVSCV
# APJ antagonist: antagonists of human apelin receptor APJ, primary screen, CHO-K1 cells, beta-arrestin complementation, luminescence | P35414 | inhibition, % at 20 µM | 0.32% of 330,000 active | AID 2521, 2010;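 active = inhibition above about 40% at 20 µM, limit read from the data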;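 note: cells challenged with 10 nM apelin-13 agonist together with compound; plate controls were apelin-13 plus DMSO wells for no effect and DMSO wells lacking apelin-13 for full effect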
# EBI2 antag: EBI2 receptor antagonists, beta-arrestin recruitment, primary screen, cell-based, luminescence, 7a,25-OHC stimulation, uHTS. G-protein coupled receptor 183 (Homo sapiens), P32249. 7a,25-OHC stimulated. inhibition, % at 5 µM. 0.81% of 360,000 active. AID 651636, 2012; in the data active = inhibition above about 38%;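 note: enzyme fragment complementation signal reports receptor beta-arrestin coupling in cells; 0% = agonist plus DMSO wells and 100% = wells without agonist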
# APJ ag: agonists of human apelin receptor APJ, primary screen, CHO-K1 cells, PathHunter beta-arrestin, luminescence | 0% DMSO wells, 100% apelin | activation, % at 20 µM | 0.11% of 330,000 active | AID 2520, 2010;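 active = activation more than six SD over the plate average, tested at 20 µM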;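 note: 0% = DMSO alone and 100% = apelin-13 at 10 nM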
#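 Material: CHO-K1 APJ beta-arrestin complementation cell line; Input: cell density 1000 per well; Incubation: compound stimulation 90 min at 25 °C, detection 60 min; Signal: luminescence from split beta-galactosidase complementation, Galacton Star/Emerald II substrate; Controls: DMSO-only wells as negative, 10 nM Apelin-13 as positive control.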
# CXCR6 inh: CXCR6 receptor inhibitors, primary screen, cell-based, beta-arrestin, luminescence, CHO-K1 PathHunter, 1536-well; C-X-C chemokine receptor type 6 (Homo sapiens), O00574; inhibition, % at 20 µM; 0.36% of 360,000 active; AID 602244, 2012; in the data active = inhibition above about 34%, passing the limit was not always enough;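 note: antagonist mode with CXCL16 agonist at 10 nM final; 0% = 10 nM CXCL16 with DMSO and 100% = unstimulated wells without agonist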
# An asterisk follows results filed as active; / = not tested or not shown. The list is not random: actives were taken first. Their share in the collection is about 2.1%.
SMILES,CCR6 antag,HTR2A ag,APJ antagonist,EBI2 antag,APJ ag,CXCR6 inh
CC(=NNc1nc2ccccc2o1)c1cc2ccccc2cn1,-16,-8,/,1,/,-6
CCOC(=O)c1csc(Nc2nc3ccc(F)cc3s2)n1,27,-7,42*,41,-14,17
C=CC(=O)N1C/C(=C/c2ccc(Cl)cc2)C(=O)/C(=C\c2ccc(Cl)cc2)C1,62*,1,/,75*,/,50*
COc1ccccc1-c1cc(C(=O)Nc2cc(C)n(Cc3ccc(Cl)cc3)n2)no1,13,4,-8,52*,-2,-6
CC(Oc1ccccc1)C(=O)NC1CCSc2ccccc21 (stereo unspecified),20,-6,6,11,-5,8
Cc1ccc(-c2cc(-c3ccc(Cl)cc3)c(C#N)c(N)n2)o1,86*,1,-19,-1,-4,8
Cc1cc(Cl)ccc1N=c1ssnc1Cl,39,2,14,38*,-2,14
COc1ccc(CNC(=O)N[C@@H](Cc2c[nH]c3ccccc23)C(=O)O)cc1,-4,1,11,0,-4,2
Cn1cnc([N+](=O)[O-])c1S(=O)(=O)Oc1ccc(Cl)cc1,60*,5,/,14,/,52*
FC(F)(F)c1cc(C(F)(F)F)c2ccc(N3CCN(c4ccc(Cl)cc4)CC3)nc2n1,25,2,-4,25,-1,4
COCCn1c(=O)[nH]c2cc(C(=O)N3CCN(c4ccccc4OC)CC3)ccc2c1=O,2,9,6,-2,-3,-7
COc1ccc([C@H]2CC(=O)C=C(c3cccc(OC(F)(F)F)c3)C2)cc1,11,1,-6,7,-1,7
Nc1c(O)ccc2c1C(=O)c1ccccc1C2=O,50*,/,/,/,/,/
CN(C)c1ccc(N=Nc2ccc(C(=O)O)cc2)cc1,27,-4,18,9,-5,27
CCOc1ccc(NC(=S)N(CCc2c(C)[nH]c3ccc(C)cc23)Cc2cccnc2)cc1,-2,-3,3,24,-5,9
O=C(/C=C/c1ccccn1)c1cc(Br)ccc1O,59*,3,-5,11,0,5
CCOc1ccc(C(=O)NCC(=O)NNC(=O)c2ccco2)cc1OCC,7,-5,4,-8,0,-5
CCNC(=S)N/N=C/c1cn(Cc2ccccc2F)c2ccccc12,27,-2,-1,15,-2,8
O=C(CCn1cnc2ccccc2c1=O)Nc1nc(-c2ccc(Br)cc2)cs1,0,0,6,-49,23*,0
COc1ccc(Nc2c(-c3cc4ccccc4o3)nc3nc(C)cc(C)n23)cc1,/,-1,/,3,/,-3
O=C(N/N=C/c1cc(Br)cc(Br)c1O)c1cccc(N2CCCC2=O)c1,54*,-5,-23,5,0,-20
C/C(=C\C(=O)c1ccc(Br)cc1)NNC(=O)c1ccccc1,65*,2,35,6,-8,29
Cc1cc(OCC(=O)N(Cc2ccco2)C2CCS(=O)(=O)C2)cc(C)c1Cl (stereo unspecified),9,5,8,0,-2,4
Cc1ccc(Nc2c(-c3ccccn3)nc3cccc(C)n23)cc1,64*,-13,23,22,-10,42*
COc1ccc(NC(=O)/C(Cl)=C(/Cl)S(=O)(=O)Cc2ccccc2)cn1,25,-5,/,61*,/,34
SMILES,CCR6 antag,HTR2A ag,APJ antagonist,EBI2 antag,APJ ag,CXCR6 inh
Cc1ccc(NC(=S)NCCN(C2CCCCC2)C2CCCC2)cc1,13,-7,2,-5,-3,4
CC(=O)c1ccc(N2CCN(C(=O)/C=C/c3cccs3)CC2)cc1,6,-1,-10,15,-4,-2
O=c1[nH]c2ccccc2nc1/C=C/c1ccc(F)cc1,-4,1,1,7,-1,3
Cc1nn(CCCC(=O)Nc2cc(Oc3ccccc3)cc([N+](=O)[O-])c2)c(C)c1[N+](=O)[O-],18,-1,2,21,1,7
O=C(C#Cc1ccccc1)c1ccc([N+](=O)[O-])cc1,55*,6,12,25,2,71*
O=[N+]([O-])c1ccc(NN=Cc2cccc(O)c2)nc1,34,0,/,10,/,4
O=C(CCCN1C(=O)/C(=C/c2ccccc2Cl)SC1=S)NNC(=O)c1ccccc1,16,-3,14,42*,-4,11
O=C(N/N=C/c1cc(Cl)ccc1O)c1ccc(Br)cc1,12,-10,/,48*,/,2
COC(=O)CSc1nc(N)c2c3c(sc2n1)C(c1ccccc1)SC(c1ccccc1)C3 (stereo unspecified),7,3,-32,55*,5,6
O=[N+]([O-])c1ccc2[nH]c(O)c(N=NC(=S)Nc3cccnc3)c2c1,70*,0,34,30,-4,42*
O=C1C=C(c2c(O)ccc3ccccc23)c2ccccc2C1=O,47,15*,/,-30,/,46*
CCOC(=O)Cn1c(=NC(=O)c2ccc([N+](=O)[O-])s2)sc2ccccc21,54*,2,-64,7,2,8
CC(=O)N1CCN(S(=O)(=O)c2cccc(C(=O)NNC(=O)COc3c(C)cccc3C)c2)CC1,10,1,6,-5,-2,-5
c1ccc(Nc2nc(NCC3CCCO3)c3ccccc3n2)cc1 (stereo unspecified),-11,-8,-52,12,1,-5
COc1ccnc(CSC(N)=Nc2ccccc2C(F)(F)F)c1,-8,-2,-13,1,0,-6
O=C1Nc2ccccc2C1=Nc1cccc(Cl)c1,7,0,12,6,0,6
Oc1c(Br)cc(Br)c2cccnc12,56*,-2,/,14,/,31
COc1ccccc1COCC(O)CN(Cc1ccco1)Cc1ccccc1O (stereo unspecified),88*,0,2,7,-2,4
COc1ccc(/C=C/c2nc3ccccc3n2Cc2ccccc2OC)cc1,12,-4,21,55*,-4,7
